# Rows were chosen to be rich in hits. Some 4.1% of all compounds tested hit in one or more screens of this group.
# KCNQ1 act – potentiators or activators of human KCNQ1 potassium channel; B-score at 10 µM; 310,000 tested, 0.35% active; CHO-K1 KCNQ1, thallium flux FluxOR fluorescence; active compounds read high;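 active = fluorescence ratio B-score, a plate-corrected score, at least three library SD, with initial intensity B-score within 5 SD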
#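 Assay system: CHO-K1 cells stably expressing KCNQ1. Medium: assay buffer for compound exposure, DMSO matched across wells. Timing: 37 °C overnight plating, 90-min dark dye load, 20-min compound pretreatment. Signal: kinetic FluxOR fluorescence, 10 s baseline plus 110 s post-stimulus.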
# KCNK9 block – blocks the human KCNK9 two-pore domain potassium channel | Q9NPC2 | HEK293 KCNK9, FluxOR thallium flux fluorescence; active compounds read low | B-score at 10 µM | 310,000 tested, 1.2% active;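 active = ratio B-score over 3 SD below the library mean, with starting fluorescence within 5 SD of its mean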;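 also: negative B-score means less thallium flux so channel inhibition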
# Target sequence (Q9NPC2 whole entry, looked up, the tested form may be a part): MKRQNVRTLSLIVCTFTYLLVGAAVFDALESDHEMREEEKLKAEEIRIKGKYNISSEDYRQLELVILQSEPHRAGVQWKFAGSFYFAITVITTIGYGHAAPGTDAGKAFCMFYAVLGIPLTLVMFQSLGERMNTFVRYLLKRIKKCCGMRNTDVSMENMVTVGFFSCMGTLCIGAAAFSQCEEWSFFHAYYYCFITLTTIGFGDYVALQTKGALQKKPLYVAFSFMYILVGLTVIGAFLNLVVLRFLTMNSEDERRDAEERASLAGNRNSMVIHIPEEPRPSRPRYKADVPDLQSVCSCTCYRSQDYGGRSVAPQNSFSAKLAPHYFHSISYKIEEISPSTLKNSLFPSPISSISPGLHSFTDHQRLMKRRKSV
# KCNK3 inh – human KCNK3 channel inhibition, primary screen; O14649; CHO-KCNK3 thallium flux, FluxOR fluorescence; active compounds read low; B-score at 10 µM; 340,000 tested, 0.84% active;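 active = B-score under library mean minus 4 SD, starting fluorescence ratio at most library mean plus 5 SD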;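 also: more negative B-score means stronger inhibition of thallium flux through KCNK3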
# Target sequence (O14649 whole entry, looked up): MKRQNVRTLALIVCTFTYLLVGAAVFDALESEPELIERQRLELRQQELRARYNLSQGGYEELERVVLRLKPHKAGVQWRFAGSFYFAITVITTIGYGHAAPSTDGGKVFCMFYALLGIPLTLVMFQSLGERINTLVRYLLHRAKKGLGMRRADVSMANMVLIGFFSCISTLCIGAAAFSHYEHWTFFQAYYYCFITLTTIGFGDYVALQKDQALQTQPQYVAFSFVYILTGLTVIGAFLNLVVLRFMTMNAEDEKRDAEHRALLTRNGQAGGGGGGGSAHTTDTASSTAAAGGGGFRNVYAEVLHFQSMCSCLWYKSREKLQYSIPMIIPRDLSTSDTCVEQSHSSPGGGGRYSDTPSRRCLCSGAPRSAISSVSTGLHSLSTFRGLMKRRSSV
# hERG protect – hERG (human) protection from proarrhythmic block; 310,000 tested, 0.51% active; Q12809; CHO-hERG, FluxOR thallium flux, dofetilide IC70 present; activation (rescue from dofetilide block), less the hit threshold, % at 10 µM;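 active = activation above the mean of controls blocked by dofetilide plus 5 SD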;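 also: thallium influx through hERG after potassium depolarization seen as dye fluorescence rise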
# KCC2 mod – KCC2 (human) Cl- transport modulation; Q9H2X9; KCC2 cells, thallium flux FluoZin-2 fluorescence; B-score of Tl+ flux slope (higher = more flux/activation; lower = inhibition) at 10 µM; 190,000 tested, 2.2% active; AID 1456;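 active = thallium flux slope and its plate-corrected score both differing from the plate sample mean at a set confidence after two filtering rounds, in either direction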;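 also: slope of fluorescence scaled to starting intensity during 10 to 20 s after thallium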
# KCNQ1 inh – inhibitors of human KCNQ1 potassium channel | CHO-K1 KCNQ1, FluxOR thallium flux fluorescence; active compounds read high | 310,000 tested, 1.3% active | P51787 | AID 2642 | B-score at 10 µM;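 active = compounds whose thallium flux B-score, printed positive for inhibition, exceeds three library SD while starting fluorescence stays within three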;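 also: channel opened by potassium depolarization with thallium stimulus after 20 min compound exposure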
# KCC2 sec1 – confirmation of human KCC2 transport modulators | shares compounds with KCC2 mod | HEK293-KCC2, thallium flux, FluoZin2 fluorescence; active compounds read high | normalised thallium flux (F/F0 slope) at 10 µM | 3,700 tested, 15% active | AID 1713;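 active = thallium flux slope above the same plate's solvent-only control mean plus 3 SD; inconclusive = the two replicate wells disagree; inactive = no significant difference from solvent-only control wells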
# KCC2 bumet counter – bumetanide-insensitive thallium flux in KCC2 cells with ouabain, counter-screen; 3,700 tested, 49% active; shares compounds with KCC2 mod; AID 1714; normalized thallium flux at 10 µM; HEK293-KCC2 + bumetanide/ouabain, thallium flux FluoZin2; active compounds read high;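 active = thallium entry rate above the same plate's blocked-transporter control wells by more than 3 SD; inconclusive = the two repeat wells disagree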;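 also: raw slope of fluorescence over initial fluorescence between 10 and 20 s after thallium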
# KCC2 sec2 – confirmation of human KCC2 transport modulators; normalized thallium flux at 10 µM; AID 1715; HEK293-KCC2, thallium flux FluoZin2 fluorescence; actives lie on both sides; F/F0 rise rate, 10–20 s post-thallium; shares compounds with KCC2 mod; 3,700 tested, 23% active;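 active = thallium flux slope more than 3 SD above or below the plate's solvent-only control mean, mostly below; inconclusive = the two repeat wells disagreed; inactive = no significant shift from solvent-only controls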
# HEK293 Tl flux – counter-screen for KCC2 modulators: effect in parental HEK293 cells. shares compounds with KCC2 mod. 3,700 tested, 46% active. thallium flux rate (normalised fluorescence) at 10 µM. AID 1716. thallium flux FluoZin2, ouabain; baseline-ratio fluorescence slope, 10–20 s after thallium;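 active = thallium flux rate significantly above the same plate's solvent-only control wells, beyond their mean plus 3 SD; inconclusive = the two replicate wells gave conflicting results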
# KCC2 retest ouab – confirmation of human KCC2 modulators with ouabain; shares compounds with KCC2 mod; AID 1717; raw Tl+ flux slope (below DMSO = inhibition, above = activation) at 10 µM; 3,700 tested, 48% active; HEK293-KCC2, thallium flux FluoZin2 fluorescence; bidirectional: low = inhibitor, high = activator;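 active = thallium flux slope beyond 3 SD from same-plate DMSO control mean in most replicates, usually higher, sometimes lower; inconclusive = repeat tests gave conflicting results; inactive = no significant difference from controls in most replicates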;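 also: slope of initial-normalized fluorescence between seconds 10 and 20 after thallium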
# HEK293 Tl flux2 – acts in parental HEK cells, second KCC2 counter-screen; shares compounds with KCC2 mod; HEK293 parental, thallium flux FluoZin-2 fluorescence slope; thallium flux slope at 10 µM; 3,700 tested, 33% active;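 active = thallium flux slope above the same plate's solvent-control mean plus 3 SD in both duplicate wells; inconclusive = duplicate wells that disagreed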;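 also: run without ouabain in cells lacking the KCC2 cotransporter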
# Numbers stand for hits; i = inactive; ? = inconclusive; nt = not tested or not shown.
SMILES,KCNQ1 act,KCNK9 block,KCNK3 inh,hERG protect,KCC2 mod,KCNQ1 inh,KCC2 sec1,KCC2 bumet counter,KCC2 sec2,HEK293 Tl flux,KCC2 retest ouab,HEK293 Tl flux2
Cn1nc(-c2ccc(N3CCOCC3)c(NS(=O)(=O)c3ccc(Cl)cc3)c2)c2ccccc2c1=O,nt,nt,-10,nt,5.8,nt,i,i,i,i,i,i
Cc1ccc(C(=O)N2CCOCC2)cc1S(=O)(=O)N1CCCCC1,i,i,i,i,nt,i,nt,nt,nt,nt,nt,nt
O=S(=O)(Nc1cc(Sc2cccc3cccnc23)c(O)c2ccccc12)c1ccccc1,i,i,nt,i,47.7,i,0.0351,0.0799,0.044,0.0491,0.0577,0.0152
O=C(Nc1ccc(CN2CCCCC2)cc1)c1cccc(Br)c1,i,i,i,i,i,i,nt,nt,nt,nt,nt,nt
CN(Cc1nc2ccccc2c(=O)[nH]1)C(=O)c1cccc(NC(=O)c2cccs2)c1,nt,nt,i,nt,nt,nt,nt,nt,nt,nt,nt,nt
Cc1nn2c([nH]c(=O)c3ccccc32)c1C=O,i,i,i,i,3.4,i,i,0.01,i,?,?,i
O=C(/C=C/c1ccccc1)CC(=O)c1ccccc1O,i,i,i,15.2,6.81,i,i,0.0111,i,0.0126,?,0.0152
c1ccc(SCCc2ccncc2)cc1,i,i,i,i,i,i,nt,nt,nt,nt,nt,nt
S=C(NCCc1ccccc1)N/N=C/c1c(Cl)cccc1Cl,i,i,i,11.0,7.87,i,?,0.0193,?,0.0153,0.0323,0.0173
COC(=O)C1=C(Nc2ccccc2NS(=O)(=O)c2ccc(C(F)(F)F)cc2Cl)CSC1,i,i,i,i,5.5,6,i,0.011,i,0.012,?,0.012
CCOc1ccc(NC(=O)CN2CC(c3ccccc3)CC2=O)cc1 (configuration not stated),i,i,i,i,-2.8,i,i,i,i,i,i,i
COc1ccc2c(c1)CC/C2=N\OC(=O)c1ccccc1C,i,i,i,i,i,i,nt,nt,nt,nt,nt,nt
Oc1oc(-c2ccccc2)nc1/C=N/c1nccs1,12,i,i,i,14,i,0.016,0.082,i,0.017,0.044,0.012
CCN1C[C@@H]2[C@@H]3C(=O)N(C)C(=O)[C@@H]3[C@](Cc3ccccc3)(C1=O)N2C(=O)c1ccc(F)cc1,nt,nt,i,nt,nt,nt,nt,nt,nt,nt,nt,nt
CCCCCC(=O)NNC(=O)c1c(O)c2ccccc2n(CC)c1=O,i,i,i,i,3.5,i,i,0.014,i,0.013,?,0.015
CC(=O)Nc1ccc(SC[C@H](CC(C)C)N2CCN(CCc3ccccc3)CCC2=O)cc1,i,i,i,i,-3.79,i,i,i,i,i,i,i
CN(C)S(=O)(=O)c1ccc(NC(=O)CSc2ncnc3ccccc23)cc1,i,i,i,i,-4,i,i,i,0.026,i,0.015,i
CCOc1cc(N2CCOCC2)c(OCC)cc1NC(=O)Cc1cccc(OC)c1,i,i,i,i,i,i,nt,nt,nt,nt,nt,nt
Cc1ccc(CSc2nc3sc(C)c(C)c3c(=O)n2Cc2ccco2)cc1,i,i,i,i,9.4,i,i,0.019,0.039,0.024,0.031,0.023
O=c1cc(-c2ccccc2Cl)oc2c([N+](=O)[O-])c(O)cc(O)c12,i,i,i,i,-6.9,8,i,?,0.018,0.0057,0.011,?
CC(C)(CO)NCc1c(OCc2ccc(Cl)cc2)ccc2ccccc12,i,i,i,i,nt,i,nt,nt,nt,nt,nt,nt
CCOC(=O)c1cc([N+](=O)[O-])cc([N+](=O)[O-])c1Sc1ncnc2nc[nH]c12,nt,nt,i,nt,nt,nt,nt,nt,nt,nt,nt,nt
CC(OC(=O)C1=Cc2ccccc2OC1)C(=O)NC1CCCC1 (configuration not stated),i,i,i,i,nt,i,nt,nt,nt,nt,nt,nt
CCOc1ccc(CCNC(=O)COC(=O)COc2cc(C)cc(C)c2)cc1OCC,i,i,i,i,nt,i,nt,nt,nt,nt,nt,nt
CCOC(=O)C1=C(C)N=C2SCCC(=O)N2[C@@H]1c1cccs1,i,i,i,i,i,i,nt,nt,nt,nt,nt,nt
SMILES,KCNQ1 act,KCNK9 block,KCNK3 inh,hERG protect,KCC2 mod,KCNQ1 inh,KCC2 sec1,KCC2 bumet counter,KCC2 sec2,HEK293 Tl flux,KCC2 retest ouab,HEK293 Tl flux2
CC(=O)c1cccc(NC(=S)NC(=O)c2ccc(Cl)cc2)c1,i,i,i,i,5.5,i,i,0.016,i,0.011,?,?
Cc1ccc(S(=O)(=O)NCC2CCC(C(=O)NCCCN3CCCC3=O)CC2)cc1 (configuration not stated),i,i,i,i,nt,i,nt,nt,nt,nt,nt,nt
Cc1ccc(CNS(=O)(=O)c2ccc(CN3C(=O)c4cccnc4C3=O)cc2)o1,i,i,i,i,nt,i,nt,nt,nt,nt,nt,nt
CC1=C(/C=C/C(C)=N\NC(=O)c2ccncc2)C(C)(C)CCC1,i,i,i,i,15,i,i,0.032,?,0.024,0.033,0.026
Cc1ccnc2nc(C(=O)OCC(=O)Nc3ccc4c(c3)OCCO4)nn12,nt,nt,i,nt,nt,nt,nt,nt,nt,nt,nt,nt
COc1ccc(NC(=S)NC(=O)/C=C/c2cccs2)cc1,i,i,i,i,i,i,nt,nt,nt,nt,nt,nt
C=CCN1C(=O)c2ccc(C(=O)N(CC(C)C)c3c(N)n(CCCC)c(=O)[nH]c3=O)cc2C1=O,i,i,i,i,nt,i,nt,nt,nt,nt,nt,nt
Cc1ccc(-c2csc3ncnc(SCC(N)=O)c23)cc1,i,i,i,i,7.9,i,0.018,0.06,i,?,0.05,?
CC(=O)CCn1c(=O)n(CCC(C)=O)c(=O)n(CCC(C)=O)c1=O,nt,nt,i,nt,i,nt,i,?,i,i,i,?
COc1ccc(CN2C(=O)c3cccnc3C2Nc2ccc(C)cc2)cc1 (configuration not stated),i,i,i,i,i,i,nt,nt,nt,nt,nt,nt
CSCCC(NS(=O)(=O)c1ccccc1)C(=O)Nc1nccs1 (configuration not stated),nt,nt,i,nt,nt,nt,nt,nt,nt,nt,nt,nt
Fc1ccccc1NC(=S)NNc1ncc(C(F)(F)F)cc1Cl,i,i,i,i,6.9,i,i,0.052,i,0.011,?,0.01
Cn1c(=O)oc2cc(S(=O)(=O)CCC(=O)N3CCN(c4ccccc4F)CC3)ccc21,i,i,i,i,nt,i,nt,nt,nt,nt,nt,nt
FC(F)(F)c1ccccc1-n1c(-c2ccco2)n[nH]c1=S,i,i,i,i,nt,i,nt,nt,nt,nt,nt,nt

# Screens: PubChem BioAssay, several laboratories
